PubChem BioAssay AID871 (The Scripps Research Institute Molecular Screening Center, 2007)
The campaign covered roughly 190,000 compounds. About 1,800 (0.95%) were called active. The sample as a whole holds a higher share of actives than the screen did. A number with no mark means an inactive call.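 Rule for the calls: active = activation above the screen-wide mean of compound activation plus 3 SD (cut at about 130% in these data); inactive = the rest.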

Test: IL-6 driven STAT3 reporter potentiators, primary screen, U3A cells, luciferase, luminescence, MLSCN library (AID 871);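 note: 0% = background luminescence of wells with medium and substrate only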
Conditions: IL-6 STAT3-luciferase reporter, at 5.6 µM, stronger effect = higher value, 100% = signal with IL-6 EC80 alone
Procedure, shortened: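 System – human U3A cells carrying STAT3-luciferase construct · Probe or stimulus – Interleukin-6, 33 ng/mL · Schedule – compound 1 h, then IL-6 6 h at 37 °C · Signal – luminescence from STAT3-driven luciferase reporter · Evaluation – percent of IL-6-only median luminescence · Benchmarks – IL-6-only high control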

In order of falling activation (% of control):
1. Fc1cc(F)c2nc(Nc3nc4c(F)cccc4s3)sc2c1  129%
2. Cc1nc(NC(=O)c2cccc(Cl)c2)sc1-c1csc(Nc2cccc(Cl)c2)n1  117%
3. Cc1cc(NC(=O)CN2CCCC(C)C2)n(-c2nc3ccccc3s2)n1 (stereo unspecified)  113%
4. COc1ccc(/C=C(\NC(=O)c2ccc(OCC(C)C)cc2)C(=O)OCc2ccco2)cc1  111%
5. COc1ccc2c(CC(=O)OCC(=O)Nc3ccccc3[N+](=O)[O-])coc2c1  110%
6. Cn1c(=O)c2cc(S(=O)(=O)NCCC(=O)Nc3ccc(F)cc3F)ccc2n(C)c1=O  109%
7. COc1cccc2sc(Nc3nc(C)c(C(C)=O)s3)nc12  108%
8. CCOC(=O)N1CCN(CC(=O)Nc2ccc(F)cc2)CC1  108%
9. CCn1cc(C(=O)NCCCN2CCCCCC2)c(=O)c2cc(S(=O)(=O)N3CCc4ccccc4C3)ccc21  108%
10. COc1ccc(C(=O)ON=C2c3ccccc3-c3ccccc32)cc1OC  107%
11. Cc1nc(NC(=O)CN(C)S(=O)(=O)c2ccc(Cl)cc2)sc1C  106%
12. CCOC(=O)c1c(-c2ccccc2)csc1NC(=S)NC(=O)c1ccccc1  106%
13. CSc1ccc(CN(C)CC(=O)NCc2ccc(F)cc2)cc1  106%
14. CCCCCCC(=O)Nc1nc(C)c(-c2csc(Nc3cc(Cl)ccc3OC)n2)s1  105%
15. O=C(/C=C/c1ccccc1)Nc1nnc(SCC(=O)c2ccc3ccccc3c2)s1  104%
16. O=C(CCNC(=O)c1ccc([N+](=O)[O-])cc1)Nc1ccccc1N1CCOCC1  104%
17. Cc1ccc2c(c1)c1ncn(CCC3=CCCCC3)c(=O)c1n2C  104%
18. CC12CN(NC(=O)c3ccc(Cl)cc3)C3(C#N)CC1CCC23C (stereo unspecified)  104%
19. O=C(CSc1ccccn1)Nc1nc2c(ccc3ccccc32)s1  103%
20. CC(=O)N1N=C(c2ccccc2)OC1c1cccnc1 (stereo unspecified)  103%
21. Cc1ccc(S(=O)(=O)c2ccc(Cl)cc2)cc1S(=O)(=O)NC(C(=O)O)C(C)C (stereo unspecified)  102%
22. COc1ccc(NC(=O)CC2C(=O)OCC3CCCCN32)cc1Cl (stereo unspecified)  102%
23. COc1ccc(NS(=O)(=O)c2ccc(O)c(C(=O)OCC(=O)NC3CCCCC3)c2)cc1  102%
24. Fc1ccc(COc2cccc(-c3n[nH]c(=S)o3)c2)cc1  102%
25. Cc1ccc(-c2csc(NNC(=O)c3ccccc3)n2)cc1  101%
26. COC(=O)c1ccc(CSc2nc3ccccc3c(=O)n2-c2cccc(OC)c2)o1  101%
27. O=Cc1ccc(OCc2cn3ccccc3n2)cc1  101%
28. COc1ccc(NC(=O)C(Br)C(C)C)cc1 (stereo unspecified)  101%
29. COc1ccc(-c2csc(NC(=O)COC(=O)Cc3ccc(Cl)cc3Cl)n2)cc1  100%
30. CCCCCCC(=O)Nc1nc(C)c(-c2csc(Nc3cccc(OC)c3)n2)s1  99.6%
31. COc1ccccc1CN(C)c1nnnn1-c1ccccc1  99.5%
32. Clc1ccc(-c2nc3ccccn3c2CN2CCSCC2)cc1  99.3%
33. COc1cccc(-n2cc(C(=O)O)c3ccccc3c2=O)c1  98.5%
34. Cc1ccc(-c2cc(C(=O)N3CCc4ccccc4C3)no2)cc1  98.3%
35. Cc1ccc(Cl)cc1NC(=S)N(CCN(C)C)Cc1cccs1  96.1%
36. NC(=O)CC[C@@H]1NC(=O)[C@H](CO)NC(=O)c2cc([N+](=O)[O-])cc(I)c2NCC[C@@H](C(N)=O)NC1=O  95.5%
37. c1ccc(C2c3[nH]c4ccccc4c3CCN2Cc2cccn2-c2cccnc2)nc1 (stereo unspecified)  94%
38. NC(=O)Cn1nc([N+](=O)[O-])nc1Oc1ccc(Br)cc1  93.7%
39. Cc1cc(O)cc(O)c1C(=O)Cc1cnn(-c2ccccc2)c1  92.8%
40. COCCN(C(=O)c1ccccc1F)c1c(N)n(Cc2ccccc2)c(=O)[nH]c1=O  89.7%
41. CC(=O)Nc1cccc(NC(=O)c2c(-c3ccccc3)noc2C)c1  88.8%
42. COc1cc2c(cc1/C=C1/NC(=O)N(c3ccccc3)C1=O)OCO2  88.5%
43. CCN=c1sc(C(=O)Nc2ccccc2)c(C)n1CC  84.4%
44. CCOC(=O)N1CCN(Cc2nc3ccc([N+](=O)[O-])cc3c(=O)n2-c2cccc(OC)c2)CC1  83.3%
45. CCCOc1ccccc1C1CC(=O)Nc2cc3c(cc21)OCO3 (stereo unspecified)  66.4%

For Cc1ccc(Nc2nc(-c3sc(NC(=O)c4ccccc4)nc3C)cs2)cc1, the activation (% of control) was 138% (active).
In the case of C=CCCC(=O)Nc1nc(C)c(-c2csc(Nc3ccc(Cl)cc3)n2)s1, the activation (% of control) is reported as 159% (active).
With CCCCC(=O)Nc1nc(C)c(-c2csc(Nc3ccc(Cl)cc3)n2)s1 the activation (% of control) was 149% (active).
With COc1cccc(-n2c(=S)[nH]c3c(oc4ccccc43)c2=O)c1 the activation (% of control) was 136% (active).
For NNc1nc2c(Cl)cccc2s1, the activation (% of control) was 134% (active).
For CCOC(=O)c1c(-c2cccc(C)c2)csc1NC(=O)c1c(-c2ccccc2)noc1C, the activation (% of control) was 137% (active).
For COc1ccccc1C1C2=C(COC2=O)Nc2cc3c(cc21)OCO3 (stereo unspecified), the activation (% of control) was 144% (active).
In the case of CCOC(=O)N1CCN(CC(=O)Nc2cc(C)nn2-c2nc3ccccc3s2)CC1, the activation (% of control) is reported as 162% (active).
In the case of Oc1cccc(C2c3[nH]c4ccccc4c3CCN2Cc2cnn(-c3ccccc3)c2)c1 (stereo unspecified), the activation (% of control) is reported as 138% (active).
In the case of Cc1ccc2c(c1)c1ncnc(N3CCc4ccccc4C3)c1n2C, the activation (% of control) is reported as 133% (active).
In the case of COc1ccc(NC(=O)ON=C2c3ccccc3-c3ccccc32)cc1, the activation (% of control) is reported as 152% (active).
